The source made the active and inactive calls. The calls are words filed in the database; no cut-off is given here.
Assays:
[1] = test system: Enterococcus faecalis; test: Antibacterial activity against Enterococcus faecalis after 16 to 20 hrs by broth microdilution method; assay type: functional
Summary of the method: (§1)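 Broth microdilution per CLSI in cation-adjusted Mueller-Hinton broth; 4-6 h cultures (~10⁸ CFU/mL) diluted to ~10⁶ CFU/mL and mixed 1:1 with twofold dilutions of water-dissolved compound (256 to 0.5 µg/mL). Incubated 16-20 h at 37 °C; MIC read visually. Each concentration run in duplicate, whole experiment repeated at least twice. MRSA, KPC and NDM-1 strains were clinical isolates.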

[2] = test system: Klebsiella pneumoniae; test: Antibacterial activity against carbapenemase-producing Klebsiella pneumoniae isolate K9 after 16 to 20 hrs by broth microdilution method; assay type: functional; summary of the method: as §1
[3] = test system: Klebsiella pneumoniae; test: Antibacterial activity against carbapenemase-producing Klebsiella pneumoniae isolate K1 after 16 to 20 hrs by broth microdilution method; assay type: functional; summary of the method: as §1
[4] = test system: Staphylococcus aureus; test: Induction of cytoplasmic membrane depolarization in Staphylococcus aureus ATCC 29213 at 20 ug/ml measured every 2 mins for 12 mins by diSC35 staining based fluorescence assay; assay type: functional, organism-based
Summary of the method: (§2)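 Mid-log cells (4–6 h) pelleted, washed and resuspended (~10^8 CFU/mL) in PBS for S. aureus, or in 5 mM HEPES, 5 mM glucose and 100 mM KCl (1:1:1) for E. coli. Preloaded with diSC35 (10 µM, 50 µL), 30 min for S. aureus and 40 min plus EDTA (200 µM, 50 µL) for E. coli. Baseline read 8 min (ex 622/em 670 nm), then compound added to 20 µg/mL final and read every 2 min for 12 min. Water control.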

[5] = test system: Staphylococcus aureus; test: Antibacterial activity against methicillin-resistant Staphylococcus aureus after 16 to 20 hrs by broth microdilution method; assay type: functional
Summary of the method: (§3)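 CLSI broth microdilution in cation-adjusted Mueller-Hinton broth. A 4-6 h culture was diluted to about 10⁶ CFU/mL and mixed 1:1 with twofold compound dilutions (256–0.5 µg/mL before mixing) prepared from aqueous stocks. Plates were incubated at 37 °C for 16-20 h. Each concentration was tested in duplicate, and the experiment was repeated at least twice.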

[6] = test system: Staphylococcus aureus; test: Antibacterial activity against methicillin-resistant Staphylococcus aureus isolate M7 after 16 to 20 hrs by broth microdilution method; assay type: functional; summary of the method: as §3
[7] = test system: Staphylococcus aureus; test: Antibacterial activity against methicillin-resistant Staphylococcus aureus isolate M10 after 16 to 20 hrs by broth microdilution method; assay type: functional; summary of the method: as §3
[8] = test system: Escherichia coli; test: Antibacterial activity against Escherichia coli ATCC 25922 after 16 to 20 hrs by broth microdilution method; assay type: functional; summary of the method: as §1
[9] = test system: Escherichia coli; test: Induction of cytoplasmic membrane depolarization in Escherichia coli ATCC 25922 at 20 ug/ml measured every 2 mins for 12 mins by diSC35 staining based fluorescence assay; assay type: functional, organism-based; summary of the method: as §2
[10] = test system: Escherichia coli; test: Induction of inner membrane permeabilization in Escherichia coli ATCC 25922 at 20 ug/ml measured every 2 mins for 12 mins by propidium iodide staining based fluorescence assay; assay type: functional, organism-based
Summary of the method: (§4)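 Mid-log cells (~10^8 CFU/mL) pre-incubated with propidium iodide (10 µM, 50 µL), 30 min for S. aureus and 40 min for E. coli. Fluorescence (ex 535/em 617 nm) read for 8 min, then compound added to 20 µg/mL final and monitored every 2 min for 12 min. Water-treated control.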

[11] = test system: Staphylococcus aureus; test: Antibacterial activity against methicillin-resistant Staphylococcus aureus isolate M1 after 16 to 20 hrs by broth microdilution method; assay type: functional; summary of the method: as §3
[12] = test system: Klebsiella pneumoniae; test: Antibacterial activity against carbapenemase-producing Klebsiella pneumoniae isolate K10 after 16 to 20 hrs by broth microdilution method; assay type: functional; summary of the method: as §1
[13] = test system: Klebsiella pneumoniae; test: Antibacterial activity against carbapenemase-producing Klebsiella pneumoniae isolate K2 after 16 to 20 hrs by broth microdilution method; assay type: functional; summary of the method: as §1
[14] = test system: Klebsiella pneumoniae; test: Antibacterial activity against carbapenemase-producing Klebsiella pneumoniae isolate K8 after 16 to 20 hrs by broth microdilution method; assay type: functional; summary of the method: as §1
[15] = test system: Staphylococcus aureus; test: Antibacterial activity against methicillin-resistant Staphylococcus aureus isolate M2 after 16 to 20 hrs by broth microdilution method; assay type: functional; summary of the method: as §3
[16] = test system: Staphylococcus aureus; test: Antibacterial activity against methicillin-resistant Staphylococcus aureus isolate M9 after 16 to 20 hrs by broth microdilution method; assay type: functional; summary of the method: as §3
[17] = test system: Staphylococcus aureus; test: Antibacterial activity against methicillin-resistant Staphylococcus aureus isolate M4 after 16 to 20 hrs by broth microdilution method; assay type: functional; summary of the method: as §3
[18] = test system: Enterobacteriaceae; test: Antibacterial activity against NDM-1-producing Enterobacteriaceae isolate N8 after 16 to 20 hrs by broth microdilution method; assay type: functional; summary of the method: as §1
[19] = test system: Enterobacteriaceae; test: Antibacterial activity against NDM-1-producing Enterobacteriaceae isolate N4 after 16 to 20 hrs by broth microdilution method; assay type: functional; summary of the method: as §1
[20] = test system: Enterobacteriaceae; test: Antibacterial activity against NDM-1-producing Enterobacteriaceae isolate N9 after 16 to 20 hrs by broth microdilution method; assay type: functional; summary of the method: as §1
[21] = test system: Staphylococcus aureus; test: Antibacterial activity against methicillin-resistant Staphylococcus aureus isolate M8 after 16 to 20 hrs by broth microdilution method; assay type: functional; summary of the method: as §3
[22] = test system: Enterobacteriaceae; test: Antibacterial activity against NDM-1-producing Enterobacteriaceae isolate N2 after 16 to 20 hrs by broth microdilution method; assay type: functional; summary of the method: as §1
[23] = test system: Enterobacteriaceae; test: Antibacterial activity against NDM-1-producing Enterobacteriaceae isolate N3 after 16 to 20 hrs by broth microdilution method; assay type: functional; summary of the method: as §1
[24] = test system: Enterobacteriaceae; test: Antibacterial activity against NDM-1-producing Enterobacteriaceae isolate N5 after 16 to 20 hrs by broth microdilution method; assay type: functional; summary of the method: as §1
[25] = test system: Klebsiella pneumoniae; test: Antibacterial activity against carbapenemase-producing Klebsiella pneumoniae isolate K6 after 16 to 20 hrs by broth microdilution method; assay type: functional; summary of the method: as §1
[26] = test system: Staphylococcus aureus; test: Antibacterial activity against methicillin-resistant Staphylococcus aureus isolate M3 after 16 to 20 hrs by broth microdilution method; assay type: functional; summary of the method: as §3
[27] = test system: Staphylococcus aureus; test: Induction of inner membrane permeabilization in Staphylococcus aureus ATCC 29213 at 20 ug/ml measured every 2 mins for 12 mins by propidium iodide staining based fluorescence assay; assay type: functional, organism-based; summary of the method: as §4
[28] = test system: Enterobacteriaceae; test: Antibacterial activity against NDM-1-producing Enterobacteriaceae isolate N7 after 16 to 20 hrs by broth microdilution method; assay type: functional; summary of the method: as §1
[29] = test system: Enterobacteriaceae; test: Antibacterial activity against NDM-1-producing Enterobacteriaceae isolate N6 after 16 to 20 hrs by broth microdilution method; assay type: functional; summary of the method: as §1
[30] = test system: Klebsiella pneumoniae; test: Antibacterial activity against carbapenemase-producing Klebsiella pneumoniae isolate K3 after 16 to 20 hrs by broth microdilution method; assay type: functional; summary of the method: as §1
[31] = test system: Staphylococcus aureus; test: Antibacterial activity against methicillin-resistant Staphylococcus aureus isolate M6 after 16 to 20 hrs by broth microdilution method; assay type: functional; summary of the method: as §3
[32] = test system: Klebsiella pneumoniae; test: Antibacterial activity against carbapenemase-producing Klebsiella pneumoniae isolate K7 after 16 to 20 hrs by broth microdilution method; assay type: functional; summary of the method: as §1
[33] = Hemolytic activity in sheep RBC after 1 hr; assay type: ADME, cell-based, Ovis aries, Erythrocyte; conditions: sheep red blood cells (erythrocytes)
Summary of the method: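 Sheep RBCs suspended at 5% in PBS; 150 µL added to 50 µL compound dilutions (5120 to 10 µg/mL series). Incubated 1 h at 37 °C, then centrifuged; supernatant absorbance read at 540 nm. Lysis (%) = (A−A0)/(Atotal−A0)×100, with untreated 5% RBC as A0 and 0.1% Triton X-100 as total.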

[34] = test system: Escherichia coli; test: Induction of outer membrane permeabilization in Escherichia coli ATCC 25922 at 20 ug/ml measured every 2 mins for 12 mins by NPN staining based fluorescence assay; assay type: functional, organism-based
Summary of the method: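 Mid-log E. coli (~10^8 CFU/mL) in black plates pre-incubated about 40 min with NPN (10 µM, 50 µL). Baseline read 8 min (ex 350/em 420 nm), then compound added to 20 µg/mL final and fluorescence followed every 2 min for 12 min. Water-treated control.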

[35] = test system: Enterobacteriaceae; test: Antibacterial activity against NDM-1-producing Enterobacteriaceae isolate N10 after 16 to 20 hrs by broth microdilution method; assay type: functional; summary of the method: as §1
[36] = test system: Enterobacteriaceae; test: Antibacterial activity against NDM-1-producing Enterobacteriaceae isolate N1 after 16 to 20 hrs by broth microdilution method; assay type: functional; summary of the method: as §1
[37] = test system: Staphylococcus aureus; test: Antibacterial activity against Staphylococcus aureus ATCC 29213 after 16 to 20 hrs by broth microdilution method; assay type: functional; summary of the method: as §3
[38] = test system: Salmonella enterica; test: Antibacterial activity against Salmonella enterica after 16 to 20 hrs by broth microdilution method; assay type: functional; summary of the method: as §1
[39] = test system: Klebsiella pneumoniae; test: Antibacterial activity against carbapenemase-producing Klebsiella pneumoniae isolate K4 after 16 to 20 hrs by broth microdilution method; assay type: functional; summary of the method: as §1
[40] = test system: Klebsiella pneumoniae; test: Antibacterial activity against carbapenemase-producing Klebsiella pneumoniae isolate K5 after 16 to 20 hrs by broth microdilution method; assay type: functional; summary of the method: as §1
[41] = test system: Klebsiella pneumoniae; test: Antibacterial activity against carbapenemase-producing Klebsiella pneumoniae after 16 to 20 hrs by broth microdilution method; assay type: functional; summary of the method: as §1
[42] = test system: Staphylococcus aureus; test: Antibacterial activity against methicillin-resistant Staphylococcus aureus isolate M5 after 16 to 20 hrs by broth microdilution method; assay type: functional; summary of the method: as §3
[43] = test system: Enterobacteriaceae; test: Antibacterial activity against NDM-1-producing Enterobacteriaceae after 16 to 20 hrs by broth microdilution method; assay type: functional; summary of the method: as §1

In the case of `CCCCCCCCCCCN(CCCCCCCCCCC)C(=O)[C@@H](N)CCCCN.Cl.Cl`, the MIC [1] is reported as 2 µg/mL, the MIC [2] is reported as 32 µg/mL and the MIC [3] is reported as 32 µg/mL. For the same molecule, the Activity [4] was “Active”, the MIC [5] was 4 µg/mL and the MIC [6] was 4 µg/mL. The MIC [7] was 4 µg/mL, the MIC [8] was 16 µg/mL and the Activity [9] was “Active”. The Activity [10] was “Active”, the MIC [11] was 2 µg/mL and the MIC [12] was 32 µg/mL. For the same molecule, the MIC [13] was 16 µg/mL, the MIC [14] was 8 µg/mL and the MIC [15] was 1 µg/mL. For the same molecule, the MIC [16] was 4 µg/mL, the MIC [17] was 2 µg/mL and the MIC [18] was 16 µg/mL. For the same molecule, the MIC [19] was 32 µg/mL, the MIC [20] was 32 µg/mL and the MIC [21] was 4 µg/mL. It also gave an MIC [22] of 32 µg/mL, an MIC [23] of 32 µg/mL and an MIC [24] of 32 µg/mL. The MIC [25] was 32 µg/mL, the MIC [26] was 2 µg/mL and the Activity [27] was “Active”. The MIC [28] was 16 µg/mL, the MIC [29] was 32 µg/mL and the MIC [30] was 16 µg/mL. The MIC [31] was 4 µg/mL, the MIC [32] was 32 µg/mL and the HC50 at 1 h [33] was 89 µg/mL. The Activity [34] was “Active”, the MIC [35] was 32 µg/mL and the MIC [36] was 32 µg/mL. It also gave an MIC [37] of 4 µg/mL, an MIC [38] of 8 µg/mL and an MIC [39] of 8 µg/mL. For the same molecule, the MIC [40] was 32 µg/mL, the MIC [41] was 8 µg/mL and the MIC [42] was 4 µg/mL. The MIC [43] was 32 µg/mL.

Source: ChEMBL document CHEMBL4130549, “Synthesis and bioactivities study of new antibacterial peptide mimics: The dialkyl cationic amphiphiles” (Eur J Med Chem, 2018)
